Measurements from ChEMBL document CHEMBL5055648, “Design, synthesis, and biological evaluation of novel Bcr-AblT315I inhibitors incorporating amino acids as flexible linker” (Bioorg Med Chem, 2021).
Calls of active or inactive are those of the source. No cut-off for these calls is given here.

Experiments:
Bcr/Abl fusion protein [1] = target: Bcr/Abl fusion protein (Homo sapiens, UniProt P00519, T315I); assay: Inhibition of wild type Bcr-Abl T315I mutant (unknown origin) incubated for 1 hr in presence of ATP by ADP-Glo kinase assay; assay type: protein assay
Bcr/Abl fusion protein [2] = target: Bcr/Abl fusion protein (Homo sapiens, UniProt P00519); assay: Inhibition of wild type Bcr-Abl (unknown origin) incubated for 1 hr in presence of ATP by ADP-Glo kinase assay; assay type: protein assay
K562 [3] = assay: Antiproliferative activity against human K562 cells assessed as inhibition of cell proliferation incubated for 48 hrs by MTT assay; assay type: functional, cell-based; settings: K562, 48 h
Procedure, shortened: (§1)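 MTT growth assay. K562 and K562R (T315I) cells grown in RPMI 1640 with 10% FBS. Hek293 and EA.hy926 cells grown in DMEM with 10% FBS. About 2.5 × 10^3 exponential-phase cells per well, preincubated 12 h at 37 °C in 5% CO2. Serially diluted compounds added for 48 h, then MTT at 0.5 mg/mL final for 4 h. Formazan dissolved in DMSO, A490 read, IC50 calculated from inhibition ratios.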

K562 [4] = assay: Induction of apoptosis in human K562 cells assessed as early apoptotic cells at 1 uM after 48 hrs by annexinV/FITC-propidium iodide staining based flow cytometry (reference value: 2.98 %); assay type: functional
[5] = target: T1, Bcr/Abl fusion protein (Homo sapiens) (UniProt P00519+P11274); assay: Inhibition of Bcr-Abl phosphorylation in human K562 cells at 10 uM measured after 48 hrs by Western blot analysis; assay type: cell-based
Procedure, shortened: (§2)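 Western blot. K562 cells treated 48 h with DMSO vehicle or compound at 1, 5, 10 or 15 µM. Lysates were normalized by BCA and equal protein run on SDS-PAGE, then transferred to PVDF and blocked in 5% milk/TBS-0.1% Tween-20. Probed overnight at 4 °C with p-Bcr-Abl and GAPDH antibodies, then with HRP secondaries for 2 h at room temperature. Read-out was p-Bcr-Abl/GAPDH ratio.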

K562 [6] = assay: Induction of apoptosis in human K562 cells assessed as necrotic cells at 20 uM after 48 hrs by annexinV/FITC-propidium iodide staining based flow cytometry (reference value: 0.23 %); assay type: functional
EA.hy 926 = assay: Cytotoxicity against human EA.hy926 cells assessed as cell growth inhibition incubated for 48 hrs by MTT assay; assay type: cell-based; settings: ea.hy 926, 48 h; procedure, shortened: as §1
K562 [7] = assay: Induction of apoptosis in human K562 cells assessed as viable cells at 20 uM after 48 hrs by annexinV/FITC-propidium iodide staining based flow cytometry (reference value: 84.19 %); assay type: functional; settings: read-out: Activity
[8] = target: T1, Bcr/Abl fusion protein (Homo sapiens); assay: Inhibition of Bcr-Abl in human K562 cells assessed as decrease in tyrosine phosphorylation measured after 48 hrs by Western blot analysis; assay type: cell-based; settings: dose 1-15 µM; procedure, shortened: as §2
K562 [9] = assay: Induction of apoptosis in human K562 cells assessed as necrotic cells at 1 uM after 48 hrs by annexinV/FITC-propidium iodide staining based flow cytometry (reference value: 0.23 %); assay type: functional
K562 [10] = assay: Induction of apoptosis in human K562 cells assessed as viable cells at 10 uM after 48 hrs by annexinV/FITC-propidium iodide staining based flow cytometry (reference value: 84.19 %); assay type: functional; settings: read-out: Activity
K562 [11] = assay: Induction of apoptosis in human K562 cells assessed as viable cells at 1 uM after 48 hrs by annexinV/FITC-propidium iodide staining based flow cytometry (reference value: 84.19 %); assay type: functional; settings: read-out: Activity
K562 [12] = assay: Induction of apoptosis in human K562 cells assessed as necrotic cells at 10 uM after 48 hrs by annexinV/FITC-propidium iodide staining based flow cytometry (reference value: 0.23 %); assay type: functional
K562 [13] = assay: Induction of apoptosis in human K562 cells assessed as late apoptotic cells at 20 uM after 48 hrs by annexinV/FITC-propidium iodide staining based flow cytometry (reference value: 12.60 %); assay type: functional
K562 [14] = assay: Induction of apoptosis in human K562 cells assessed as early apoptotic cells at 20 uM after 48 hrs by annexinV/FITC-propidium iodide staining based flow cytometry (reference value: 2.98 %); assay type: functional
HEK293 = assay: Cytotoxicity against human HEK293 cells assessed as cell growth inhibition incubated for 48 hrs by MTT assay; assay type: cell-based; settings: hek293, 48 h; procedure, shortened: as §1
K562 [15] = assay: Induction of apoptosis in human K562 cells assessed as late apoptotic cells at 1 uM after 48 hrs by annexinV/FITC-propidium iodide staining based flow cytometry (reference value: 12.60 %); assay type: functional
K562 [16] = assay: Induction of apoptosis in human K562 cells assessed as early apoptotic cells at 10 uM after 48 hrs by annexinV/FITC-propidium iodide staining based flow cytometry (reference value: 2.98 %); assay type: functional
K-562R [17] = assay: Antiproliferative activity against T315I mutant expressing human K-562R cells assessed as inhibition of cell proliferation incubated for 48 hrs by MTT assay; assay type: functional, cell-based; procedure, shortened: as §1
K562 [18] = assay: Induction of apoptosis in human K562 cells assessed as late apoptotic cells at 10 uM after 48 hrs by annexinV/FITC-propidium iodide staining based flow cytometry (reference value: 12.60 %); assay type: functional
K-562R [19] = assay: Antiproliferative activity against T315I mutant expressing human K-562R cells assessed as inhibition of cell proliferation at 100 uM incubated for 48 hrs by MTT assay relative to control; assay type: functional; procedure, shortened: as §1

| Compound | IC50 (Bcr/Abl fusion protein [1]) [µM] | IC50 (Bcr/Abl fusion protein [2]) [µM] | IC50 (K562 [3]) [µM] | further results |
| --- | --- | --- | --- | --- |
| CC(=O)Nc1ccc(-c2ccc(C(=O)N[C@H]3CN[C@@H](C(=O)Nc4ccc(Cl)c(C(F)(F)F)c4)C3)cc2)cn1 | 13 | 34.5 | 22.8 |  |
| O=C(NC1CC1)c1cncc(-c2cccc(C(=O)N[C@H]3CN[C@@H](C(=O)Nc4ccc(Cl)c(C(F)(F)F)c4)C3)c2)c1 | 26.6 | 16 | 27.3 |  |
| C[C@H](NC(=O)c1cccc(-c2cncc(C(=O)NC3CC3)c2)c1)C(=O)Nc1ccc(Cl)c(C(F)(F)F)c1 | 7.83 | 1.46 | 15.1 |  |
| C[C@H](NC(=O)c1ccc(-c2cncc(C(=O)NC3CC3)c2)cc1)C(=O)Nc1ccc(Cl)c(C(F)(F)F)c1 | 4.99 | 9.38 | 396 |  |
| CC(=O)Nc1ccc(-c2cccc(C(=O)N[C@H]3CN[C@@H](C(=O)Nc4ccc(Cl)c(C(F)(F)F)c4)C3)c2)cn1 | 24.6 | 0.49 | 8.71 |  |
| CCN(CC)C(=O)c1cncc(-c2ccc(C(=O)N[C@H]3CN[C@@H](C(=O)Nc4ccc(Cl)c(C(F)(F)F)c4)C3)cc2)c1 | 50.5 | 7.4 | 55.5 |  |
| CN(C)CCNC(=O)c1cncc(-c2cccc(C(=O)N[C@H]3CN[C@@H](C(=O)Nc4ccc(Cl)c(C(F)(F)F)c4)C3)c2)c1 | 21.7 | 2.41 | 19.8 |  |
| C[C@H](NC(=O)c1ccc(-c2ccc(NC(=O)C(C)(C)C)nc2)cc1)C(=O)Nc1ccc(Cl)c(C(F)(F)F)c1 | 0.53 | 0.041 | 7.45 | Activity (K562 [4]): 3.39%; inhibition [5]: Active; Activity (K562 [6]): 1.65%; Activity (EA.hy 926): Non-Toxic; viability at 20 µM (K562 [7]): 35.9%; inhibition [8]: Dose-dependent effect; Activity (K562 [9]): 0.98%; viability at 10 µM (K562 [10]): 36.5%; viability at 1 µM (K562 [11]): 74.5%; Activity (K562 [12]): 4.57%; Activity (K562 [13]): 50.94%; Activity (K562 [14]): 11.48%; Activity (HEK293): Non-Toxic; Activity (K562 [15]): 21.11%; Activity (K562 [16]): 10.03%; IC50 (K-562R [17]): 9.1 µM; Activity (K562 [18]): 48.96% |
| CCN(CC)C(=O)c1cncc(-c2cccc(C(=O)N[C@@H](C)C(=O)Nc3ccc(Cl)c(C(F)(F)F)c3)c2)c1 | 86 | 0.29 | 29.9 |  |
| CN(C)CCNC(=O)c1cncc(-c2ccc(C(=O)N[C@H]3CN[C@@H](C(=O)Nc4ccc(Cl)c(C(F)(F)F)c4)C3)cc2)c1 | 22.1 | 4.23 | 4.56 |  |
| CC(C)(C)C(=O)Nc1ccc(-c2ccc(C(=O)N[C@H]3CN[C@@H](C(=O)Nc4ccc(Cl)c(C(F)(F)F)c4)C3)cc2)cn1 | 50.3 | 2.64 | 11.6 |  |
| C[C@H](NC(=O)c1cccc(-c2ccc(NC(=O)C(C)(C)C)nc2)c1)C(=O)Nc1ccc(Cl)c(C(F)(F)F)c1 | 244 | 4.48 | 18.4 |  |
| C[C@H](NC(=O)c1ccc(-c2ccc(N)nc2)cc1)C(=O)Nc1ccc(Cl)c(C(F)(F)F)c1 | 7.51 | 0.77 | 5.95 |  |
| CCN(CC)C(=O)c1cncc(-c2ccc(C(=O)N[C@@H](C)C(=O)Nc3ccc(Cl)c(C(F)(F)F)c3)cc2)c1 | 59.9 | 0.011 | 20.2 |  |
| C[C@H](NC(=O)c1ccc(-c2ccc(NS(C)(=O)=O)nc2)cc1)C(=O)Nc1ccc(Cl)c(C(F)(F)F)c1 | 9.95 | 3.77 | 7.24 |  |
| CS(=O)(=O)Nc1ccc(-c2cccc(C(=O)N[C@H]3CN[C@@H](C(=O)Nc4ccc(Cl)c(C(F)(F)F)c4)C3)c2)cn1 | 16.2 | 6.48 | 24.6 |  |
| CS(=O)(=O)Nc1ccc(-c2ccc(C(=O)N[C@H]3CN[C@@H](C(=O)Nc4ccc(Cl)c(C(F)(F)F)c4)C3)cc2)cn1 | 36.9 | 0.15 | 45 |  |
| Cc1ccc(C(=O)Nc2ccc(CN3CCN(C)CC3)c(C(F)(F)F)c2)cc1C#Cc1cnc2cccnn12 [PONATINIB] |  |  |  | IC50 (K-562R [17]): 0.093 µM |
| C[C@H](NC(=O)c1cccc(-c2ccc(NS(C)(=O)=O)nc2)c1)C(=O)Nc1ccc(Cl)c(C(F)(F)F)c1 | 129 | 3.34 | 4.66 |  |
| C[C@H](NC(=O)c1cccc(-c2ccc(N)nc2)c1)C(=O)Nc1ccc(Cl)c(C(F)(F)F)c1 | 86.8 | 4.4 | 8.09 |  |
| O=C(NC1CC1)c1cncc(-c2ccc(C(=O)N[C@H]3CN[C@@H](C(=O)Nc4ccc(Cl)c(C(F)(F)F)c4)C3)cc2)c1 | 39 | 61.2 | 65.3 |  |
| Cc1ccc(NC(=O)c2ccc(CN3CCN(C)CC3)cc2)cc1Nc1nccc(-c2cccnc2)n1 [IMATINIB] |  |  |  | inhibition at 100 µM (K-562R [19]): 45% |
| CCN(CC)C(=O)c1cncc(-c2cccc(C(=O)N[C@H]3CN[C@@H](C(=O)Nc4ccc(Cl)c(C(F)(F)F)c4)C3)c2)c1 | 42.7 | 3.75 | 24.9 |  |
| C[C@H](NC(=O)c1cccc(-c2cncc(C(=O)NCCN(C)C)c2)c1)C(=O)Nc1ccc(Cl)c(C(F)(F)F)c1 | 2.41 | 0.64 | 7.92 |  |
| CC(=O)Nc1ccc(-c2cccc(C(=O)N[C@@H](C)C(=O)Nc3ccc(Cl)c(C(F)(F)F)c3)c2)cn1 | 38.6 | 0.6 | 42.8 |  |
| CC(C)(C)C(=O)Nc1ccc(-c2cccc(C(=O)N[C@H]3CN[C@@H](C(=O)Nc4ccc(Cl)c(C(F)(F)F)c4)C3)c2)cn1 | 147 | 4.63 | 28 |  |
| Nc1ccc(-c2ccc(C(=O)N[C@H]3CN[C@@H](C(=O)Nc4ccc(Cl)c(C(F)(F)F)c4)C3)cc2)cn1 | 14.1 | 9.18 | 9.13 |  |
| CC(=O)Nc1ccc(-c2ccc(C(=O)N[C@@H](C)C(=O)Nc3ccc(Cl)c(C(F)(F)F)c3)cc2)cn1 | 22.4 | 0.2 | 107 |  |
| C[C@H](NC(=O)c1ccc(-c2cncc(C(=O)NCCN(C)C)c2)cc1)C(=O)Nc1ccc(Cl)c(C(F)(F)F)c1 | 2.28 | 6.62 | 4.65 |  |
| Nc1ccc(-c2cccc(C(=O)N[C@H]3CN[C@@H](C(=O)Nc4ccc(Cl)c(C(F)(F)F)c4)C3)c2)cn1 | 103 | 12 | 20 |  |
